Test results from paper PMC4130341 (Journal of nuclear medicine : official publication, Society …, 2013).
Bridge positions count the residues as written; N and C are the ends. Peptide text beside a SMILES is read from it. * marks the point of attachment. Benzoyl(4-F) = O=C(c1ccc(F)cc1)*

Experiments:
[1] = test system: BxPC3 xenografted tumors; heart (blood) radioactivity; assay: Dynamic PET; type: in vivo; conditions: from radioactivity in the heart, 10-min dynamic PET, mice, tail vein
How it was run: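 Female nu/nu mice (6 wk) received 10^7 BxPC3 or HEK-293 cells subcutaneously in the shoulder and grew tumors to 10 mm diameter. Under isoflurane, mice got 2–3 MBq of 18F-fluorobenzoate-labelled peptide by tail vein. A 10-min dynamic scan was acquired on a rodent microPET. Mean signal in ellipsoid regions of interest was quantified.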

[2] = test system: BxPC3 (integrin αvβ6–positive) pancreatic adenocarcinoma xenografted tumors; assay: Small-animal PET, static scans, BxPC3 xenografts; type: in vivo, mice; conditions: mean ± SD
How it was run: (§1)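 Nu/nu female mice (6 wk) carried BxPC3 shoulder xenografts of 10 mm diameter. Under isoflurane they were dosed intravenously (tail vein) with 2–3 MBq of 18F-fluorobenzoate-labelled peptide. Rodent microPET 5-min static scans were taken at 0.5, 1 and 2 h. Tumor, kidney, liver and hind-leg muscle signals were quantified, given as mean ± SD (n = 4–5 per tracer) and compared by 2-tailed t test, P < 0.05.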

[3] = Small-animal PET, static scans, BxPC3 xenografts; type: in vivo, mice; conditions: female, nu/nu, mouse, iv, total radioactivity
How it was run: as §1

[4] = test system: BxPC3 (integrin αvβ6–positive) tumors; assay: Excised tissue biodistribution; type: in vivo, mice; conditions: γ-counter, mean ± SD
How it was run: (§2)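 Tumors were grown as subcutaneous shoulder xenografts (10^7 BxPC3 or HEK-293 cells) in 6-wk female nu/nu mice to 10 mm diameter. Isoflurane-anaesthetised mice received 2–3 MBq of 18F-fluorobenzoate peptide by tail vein and were euthanised at 0.5 or 2 h. Weighed tissues were γ-counted and expressed as decay-corrected %ID/g, mean ± SD. Group sizes: BxPC3 3 (0.5 h), 4–5 (2 h); 293 3 (0.5 h), 3–4 (2 h); nontumor 6 (0.5 h), 8 (2 h).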

[5] = test system: 293 (integrin αvβ6–negative) tumors; assay: Excised tissue biodistribution; type: in vivo, mice; conditions: γ-counter, mean ± SD
How it was run: as §2

BxPC3 tumors = assay: Coinjection study with unlabeled peptide, excised tissue biodistribution; type: in vivo, mice; conditions: 250 µg unlabeled S02 coinjected

For `CC[C@H](C)[C@@H]1NC(=O)[C@@H]2CSSC[C@H](NC(=O)CNC(=O)c3ccc(F)cc3)C(=O)N[C@@H](CCCNC(=N)N)C(=O)N[C@@H](CO)C(=O)N[C@@H](CC(C)C)C(=O)N[C@@H](C)C(=O)N[C@@H](CCCNC(=N)N)C(=O)N[C@@H]([C@@H](C)O)C(=O)N[C@@H](CC(=O)O)C(=O)N[C@@H](CC(C)C)C(=O)N[C@@H](CC(=O)O)C(=O)N[C@@H](Cc3c[nH]cn3)C(=O)N[C@@H](CC(C)C)C(=O)N[C@@H](CCCNC(=N)N)C(=O)NCC(=O)N[C@@H](CCCNC(=N)N)C(=O)N[C@H]3CSSC[C@H](NC1=O)C(=O)N[C@@H](CC(C)C)C(=O)N[C@@H](CCC(=O)O)C(=O)N[C@@H](CC(N)=O)C(=O)NCC(=O)N[C@@H](Cc1ccccc1)C(=O)N[C@H](C(=O)NCC(=O)O)CSSC[C@H](NC(=O)[C@H](CC(=O)O)NC(=O)[C@H](CO)NC(=O)[C@H](CC(=O)O)NC(=O)[C@H](CO)NC(=O)[C@H](CO)NC3=O)C(=O)N[C@@H](CC(C)C)C(=O)N[C@@H](C)C(=O)N[C@@H](CCC(=O)O)C(=O)N2` [^18F-fluorobenzoate-S02] ({Benzoyl(4-F)}-GCRSLARTDLDHLRGRCSSDSDCLAECICLENGFCG-OH; disulfide 2-27, 17-29, 23-35; C-terminus assumed), the blood clearance half-time [1] was 1.8 min, the “kidney uptake, PET” value ([2]; 0.5 h) was 18% ± 6% and the “tumor uptake, PET, BxPC3” value ([2]; 0.5 h after injection, 2–3 MBq tail vein, nude mice, n = 4–5) was 1.3% ± 0.4%. For the same compound, the “tumor signal, PET, BxPC3” value ([2]; 1 h after injection, 2–3 MBq tail vein) was 0.7 ± 0.3 % ID/g, the “liver uptake, PET” value ([2]; time not printed at place (given beside the 0.5 h kidney values)) was 0.9% ± 0.3% and the tissue uptake at 1 h ([3]; kidney) was 7 ± 3 %ID/g. For the same compound, the tissue uptake at 1 h ([3]; liver) was 0.3 ± 0.1 %ID/g, the “tumor uptake, excised tissue, BxPC3” value ([4]; 0.5 h after injection, n = 3) was 0.71 ± 0.13 %ID/g and the “tumor uptake, excised tissue, BxPC3” value ([4]; 2 h after injection, n = 4–5) was 0.24 ± 0.06 %ID/g. For the same compound, the “tumor uptake, excised tissue, 293” value ([5]; 0.5 h after injection, n = 3) was 0.11 ± 0.02 %ID/g, the “tumor uptake, excised tissue, 293” value ([5]; 2 h after injection, n = 3–4) was 0.10 ± 0.05 %ID/g and the “effect of unlabeled peptide coinjection on tumor uptake” value (BxPC3 tumors) was “does not demonstrate tumor uptake reduction”.
